Screens (PubChem)
Cardio protect: cardioprotection against H2O2-induced cell death, primary screen, uHTS, H9c2 cells, ATPLite luminescence; H9c2 cardiomyocytes, H2O2 injury protection, 2 h; protection from H2O2 cell death, % at 20 µM; 360,000 tested, 0.63% active;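 active = compounds giving at least 50% protection of heart cells from peroxide-induced death in the single-dose screen, raw or plate-pattern-corrected value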;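 also: 0% = DMSO wells with peroxide and 100% = DMSO wells without peroxide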
beta cell repl: inducers of MIN6 beta-cell proliferation, primary screen, ATP luminescence, uHTS; MIN6 cells proliferation, ATPlite luminescence, 48 h; cells starved in 0.2% serum; 100% = growth in 10% serum; proliferation, % at 10 µM; 330,000 tested, 0.29% active;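 active = compounds whose signal lies at least 3.5 SD above the mean of all wells on their plate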;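 also: 0% = DMSO-treated cells in low-serum medium and 100% = 10% serum control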
CRFBP-R2 block: antagonists of CRF-BP/CRF-R2 complex, primary screen, cell-based, HEK293, calcium dye fluorescence, uHTS | CRF-induced calcium fluorescence | inhibition, % at 11.8 µM | 350,000 tested, 0.59% active | AID 588475, 2011;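 active = inhibition of the ligand-induced calcium signal above about 50% at the single tested concentration, limit read from the data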
CRFR2-BP ag: agonists of CRF-BP/CRF-R2 complex, primary screen, cell-based, HEK293, calcium dye fluorescence, uHTS | CRF-binding protein / CRF receptor 2 complex (human) | calcium dye fluorescence (FLIPR); percent of saturating CRF peptide response | activation, % at 13.2 µM | 350,000 tested, 0.46% active | AID 588473, 2011;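 active = activation of at least 50%, plus an integration ratio under a set limit after plate pattern correction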;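 also: plate controls were neutral control wells without compound for no effect and CRF at EC100 for full effect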
UCH37 DUB inh: inhibitors of human UCH37 deubiquitinase, primary screen, biochemical, Ub-AMC cleavage, fluorescence. Ubiquitin carboxyl-terminal hydrolase isozyme L5 (Homo sapiens), Q9Y5K5. purified proteasome/UCH37. inhibition, % (test concentration not listed). 330,000 tested, 0.33% active;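 active = mean inhibition over replicate wells above about 20%, limit read from the data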;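 also: 0% = compound-free wells with enzyme and 100% = wells lacking proteasome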
Target sequence (Q9Y5K5 whole entry, looked up): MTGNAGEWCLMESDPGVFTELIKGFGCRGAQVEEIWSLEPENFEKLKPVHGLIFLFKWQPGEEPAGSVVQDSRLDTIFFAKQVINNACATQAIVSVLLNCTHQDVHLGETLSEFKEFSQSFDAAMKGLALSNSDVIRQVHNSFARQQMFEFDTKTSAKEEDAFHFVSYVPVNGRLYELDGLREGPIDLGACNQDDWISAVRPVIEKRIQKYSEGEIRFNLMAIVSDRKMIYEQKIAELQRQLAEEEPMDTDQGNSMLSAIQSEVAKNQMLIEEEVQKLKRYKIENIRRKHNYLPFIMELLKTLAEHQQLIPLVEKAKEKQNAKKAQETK
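Assay system: Proteasome-bound UCH37. Buffer or medium: pH 7.4 Tris-HCl (50 mM) with ovalbumin, ATP-MgCl2, DTT. Incubation: 30 min preincubation with enzyme, 25 min cleavage at room temperature. Measured by: fluorescence, ex 355 nm, em 460 nm. Read-out basis: percent inhibition. Control set: wells without proteasome as full block, compound-free enzyme plus substrate as uninhibited.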
iPSC survival up: enhancers of single-cell hiPSC survival, primary screen, ATPlite luminescence; 100% = ROCK inhibitor wells, 0% = DMSO; survival enhancement, % at 20 µM; 360,000 tested, 0.044% active; in the data active = survival enhancement above about 18%;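 also: cells exposed to compounds for 16 hours before the ATP read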
Numbers without * were called inactive; / = no result shown. In the library only some 2.1% were active in any assay of this set; here they are far more common.

SMILES	Cardio protect	beta cell repl	CRFBP-R2 block	CRFR2-BP ag	UCH37 DUB inh	iPSC survival up
COc1cccc(-c2nn3c(-c4ccco4)nnc3s2)c1	73.2*	1.7	-8.5	-1.0	-2.1	2.7
COCCn1nnnc1CN(CCc1ccccc1)Cc1cc2cc(OC)ccc2[nH]c1=O	64.0*	1.9	-40.1	15.0	-50.6	-3.5
CCCCNC(=O)c1cn(CC)c2ccc(S(=O)(=O)N3CCCCCC3)cc2c1=O	-5.1	-2.4	59.8*	1.6	2.9	-0.1
Cc1ccc(NC(=O)CSC(C)C(=O)OCc2cc(=O)oc3cc(O)ccc23)cc1 (stereo not drawn)	66.6*	/	-3.5	-1.0	/	0.2
CCOC(=O)c1c(C)[nH]c(N=Nc2cc(C(=O)O)cc(C(=O)O)c2)c1C	0.7	0.4	16.8	-1.7	24.0*	-0.5
Cc1cc(C)nc(NN=Cc2c[nH]c3ccccc23)n1	/	/	/	/	8.7	/
COc1ccc(NC(=O)c2cc3ccccc3cc2OC)cc1	-8.1	-0.7	2.1	-0.3	1.9	-0.1
C(=NN(c1ccccc1)c1ccccc1)c1ccc(N2CCOCC2)s1	/	/	/	/	-3.0	/
O=C(NCc1ccncc1)c1cc(F)c(F)cc1Cl	-2.4	0.4	59.7*	-0.2	0.6	0.6
O=C1C2=C(c3ccccc31)[N+](=O)[C@@H]1CCCC[C@@H]1N2[O-]	-4.7	-2.2	-2.8	-0.1	26.5*	0.2
O=C(O)C1CCCCC1C(=O)Nc1cccc(Cl)c1Cl (stereo not drawn)	6.7	-0.3	6.2	-1.2	2.8	-4.9
CCN(c1ccccc1)c1nc(=O)c2cccnc2s1	5.0	-1.6	28.7	0.6	-3.6	-0.7
COc1ccc(C2C=C(c3ccc(Cl)cc3)Nc3nc(NC(C)=O)nn32)cc1 (stereo not drawn)	/	1.3	/	/	/	/
Cc1cccc(C(=O)NC(=S)N2CCN(C)CC2)c1	1.3	2.8	22.0	-1.0	0.1	-0.6
CNc1ccccc1C(=O)OC(C)C(=O)Nc1ccc(Cl)cn1 (stereo not drawn)	-3.6	-1.5	0.2	1.2	-247.3	0.0
COc1cc(C(=O)Nc2cc3c(cc2N2CCCCC2)n(C)c(=O)n3C)cc(OC)c1OC	53.2*	-4.4	1.3	0.1	3.1	-0.3
Nc1nonc1-n1nnc(C(=O)NN=Cc2cccc(Cl)c2)c1-c1ccc2c(c1)OCO2	/	/	/	/	3.3	/
O=C(Cn1[nH]c(=O)c2ccccc2c1=O)OCC(=O)c1ccccc1Cl	22.3	-2.2	1.1	-1.0	1.6	-0.1
Oc1oc(-c2ccccc2)nc1C=Nc1ccccc1	1.5	-3.8	1.1	-0.9	4.1	-0.1
CC(C)(C)c1ccc(O)c(C=NO)c1	/	/	/	/	0.7	/
COC(=O)/C=C1\SC(=Nc2ccc(Cl)c(Cl)c2)NC1=O	-15.1	-3.3	31.6	0.3	/	0.6
COc1ccccc1N1CCN(N=Cc2ccc(C)o2)CC1	/	/	/	/	2.7	/
NC(=NOC(=O)c1ccncc1)c1cccc([N+](=O)[O-])c1	/	/	/	/	2.4	/
CCOC(=O)c1cc2c(=Cc3ccc(N(C)C)cc3)c3ccccc3n2[n+]1C	-19.8	/	-32.4	-2.9	/	-3.2
Cc1cc(C)c2cc(C#N)c(NCCCNC(=O)c3ccncc3)nc2c1	24.2	/	-15.6	-0.1	/	-0.7
SMILES	Cardio protect	beta cell repl	CRFBP-R2 block	CRFR2-BP ag	UCH37 DUB inh	iPSC survival up
COc1ccc2nc3cccc(OC)c3nc2c1	58.2*	-4.6	3.5	19.0	3.1	-0.8
Cc1ccc2nc(CC(O)(c3ccccc3)c3ccccc3)ccc2c1	-11.3	/	25.2	0.2	/	-1.6
Cc1cc([N+](=O)[O-])ccc1NCc1ccco1	-2.8	0.9	59.0*	-0.3	4.9	0.6
N#C/C(=C\C=C\c1ccccc1)c1nc(-c2ccc3c(c2)OCO3)cs1	-1.4	-3.5	-74.0	64.9*	-2.0	0.5
O=C(NN=Cc1ccoc1)c1ccccc1Br	/	/	/	/	2.2	/
CCCc1nc2ccccc2c(=O)n1/N=C/c1ccccc1O	55.9*	-0.7	-6.1	-3.0	/	-1.2
COc1ccc(CCC(C)=NNC(N)=O)cc1	/	/	/	/	4.0	/
N#CCC(=O)Nc1ccc(C(=O)OCC(=O)Nc2cc(-c3ccccc3)nn2-c2ccccc2)cc1	37.8	/	-33.2	-1.0	/	-1.7
O=C(NN=Cc1c(O)ccc2ccccc12)c1cccnc1	/	/	/	/	5.0	/
Cn1c(=O)c2[nH]c(NN=C(C#N)C(N)=O)nc2n(C)c1=O	/	/	/	/	-58.9	/
CC(=NNC(=O)c1ccc(CSc2nc(C)cc(C)n2)cc1)c1ccco1	/	/	/	/	2.2	/
Cc1ccc(C(=O)N/N=C\c2ccccn2)cn1	4.4	-1.3	113.4*	2.1	/	-0.4
CCOc1ccc(-n2c(SCC(=O)NCc3ccco3)nc3ccccc3c2=O)cc1	19.1	-2.9	-7.7	0.8	1.9	5.3
CNC(=S)NN=Cc1ccc(-c2cccc(C(=O)O)c2)o1	/	/	/	/	0.4	/
CC1Cc2ccccc2N1C(=O)COC(=O)c1n[nH]c(=O)c2ccccc12 (stereo not drawn)	53.7*	-2.0	-4.2	-1.4	1.1	2.7
CNC(=O)OCc1cocc1COC(=O)NC	/	/	/	/	/	1.2
COc1ccc(C(=O)c2sc3nc(C)cc(-c4cccs4)c3c2N)cc1OC	16.9	/	-132.2	108.2*	-2.7	1.0
O=C(OCCN1C(=O)c2ccccc2C1=O)c1cc(S(=O)(=O)N2CCOCC2)ccc1Cl	46.6	-1.5	3.8	0.5	0.9	0.0
CC(=O)N1CCN(C(=O)CCc2nc3ccccc3c(=O)[nH]2)CC1	61.3*	-3.0	-42.9	7.6	3.3	0.6
COc1ccc(OC)c(S(=O)(=O)N2CCc3ccccc32)c1	-4.3	0.0	-4.2	0.8	6.8	5.0
O=C(c1ccc([N+](=O)[O-])cc1)N(Cc1ccc(Br)cc1)N1C(=O)CCCC1=O	-2.6	-1.8	-4.4	59.1*	-2.5	1.9
COc1ccc(O)c(C(=O)c2cc(C#N)c(=O)n(-c3c(C)n(C)n(-c4ccccc4)c3=O)c2)c1	1.3	-1.5	-4.9	85.7*	8.1	-2.7
CC1CC(C)(C)N(C(=O)CN2C(=O)c3ccccc3C2=O)c2ccccc21 (stereo not drawn)	0.6	-2.6	-131.6	113.8*	0.2	3.6
COc1ccc(CCNC(=O)c2ccc([N+](=O)[O-])cc2)cc1	-4.7	-4.6	5.5	-1.1	3.7	-0.1
COc1cc2cc3c(N)c(C(=O)NCc4ccco4)sc3nc2cc1OC	58.3*	-2.0	6.5	0.6	6.8	1.0
Cc1cccn2c(=O)c(C=NO)c(N3CCCCC3)nc12	/	/	/	/	2.3	/
